Bioassay records: PubChem, The Scripps Research Institute Molecular Screening Center
HTR1E agonist – activates the human 5-HT1E serotonin receptor; P28566; CHO 5-HT1E Ga15 NFAT-bla reporter, FRET; 0% DMSO wells, 100% control agonist wells; 65,000 tested, 0.69% active; activation, % at 6 µM;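 active = activation above a set limit, the screen-wide mean activation plus 3 SD, cut at about 8.5% in these data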;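 also: 100% = positive control agonist at 1 µM giving full maximal response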
5HT1a ag – 5-HT1a (human) receptor agonism; CHO 5-HT1a Ga15 NFAT-bla reporter, FRET ratio; 0% basal, 100% maximal reference agonist; activation, % at 10 µM; P08908; 65,000 tested, 0.56% active;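 active = activation above the screen-wide mean activation plus 3 SD, cut at about 19% in these data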;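 also: 0% = DMSO wells and 100% = 5-CT at EC100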
Target sequence (P08908 whole entry, looked up): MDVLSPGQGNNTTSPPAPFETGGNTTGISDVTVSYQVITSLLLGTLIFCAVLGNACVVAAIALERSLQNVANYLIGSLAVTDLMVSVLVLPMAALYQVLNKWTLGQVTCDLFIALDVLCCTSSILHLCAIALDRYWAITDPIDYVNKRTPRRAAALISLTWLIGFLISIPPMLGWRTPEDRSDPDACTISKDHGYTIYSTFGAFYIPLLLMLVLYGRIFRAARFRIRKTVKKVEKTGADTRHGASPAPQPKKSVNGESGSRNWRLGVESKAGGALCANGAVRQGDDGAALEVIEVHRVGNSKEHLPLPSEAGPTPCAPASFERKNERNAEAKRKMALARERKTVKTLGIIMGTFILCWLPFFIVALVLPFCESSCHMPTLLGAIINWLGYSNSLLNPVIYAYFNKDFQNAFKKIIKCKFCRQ
HEK293 NFkB inh – inhibitors of the PMA/ionomycin-induced NF-kB reporter in HEK293 cells. HEK-293 NF-kB luciferase reporter, luminescence. inhibition, % at 3 µM. 62,000 tested, 0.21% active;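 active = inhibition above the mean of all tested compounds plus 3 SD, cut at about 40% in these data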;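 also: 0% = stimulated DMSO wells and 100% = 10 µM reference inhibitor 5653914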
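Timing: 1 h pretreatment, 16 h stimulation, 37 °C; system: HEK-293 cells with stable firefly luciferase reporter driven by four HIV NF-kB elements; doses: 3 µM once, 0.30% DMSO; measured by: luciferase luminescence; control set: DMSO and 10 µM reference inhibitor; repeats: single test; reagent: PMA plus ionomycin mix as NF-kB-activating stimulus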
Jurkat viability – cytotoxic compounds reducing Jurkat cell viability; 56,000 tested, 1.2% active; Jurkat E6.1 viability, ATP luminescence, 48 h; inhibition, % at 4 µM; AID 463;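 active = inhibition above the mean inhibition of all tested compounds plus 3 SD, cut at about 28% in these data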
5HT1a antag – antagonists of human 5-HT1a serotonin receptor; CHO 5-HT1a Ga15 NFAT-bla reporter, antagonist mode; inhibition, % at 10 µM; 62,000 tested, 0.68% active; AID 612;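 active = inhibition above the mean of all tested compounds plus 3 SD, cut at about 43% in these data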;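 also: receptor stimulated by 5-CT agonist at 100 nM near EC80; beta-lactamase reporter measured by ratiometric fluorescence of a cleavable substrate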
HTR1E antagonist – blocks the human 5-HT1E serotonin receptor. P28566. CHO 5-HT1E Ga15 NFAT-bla reporter, FRET, antagonist. inhibition, % at 6 µM. 65,000 tested, 0.99% active. AID 571;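 active = inhibition above a set limit, the mean inhibition across every tested compound plus 3 SD, cut at about 29% in these data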;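 also: signal is the 460 over 535 nm emission ratio of beta-lactamase substrate; 0% = agonist plus DMSO wells and 100% = wells without agonist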
* marks the source's active call; other numbers are inactive results. Rows were chosen to be rich in hits. Some 3.3% of all compounds tested hit in one or more screens of this group.

Screening CCOc1cc(C)c(S(=O)(=O)Nc2ccc(Cl)cn2)cc1C returned HTR1E agonist 27.0*, 5HT1a ag -2.2, HEK293 NFkB inh 0.3, Jurkat viability -2.9, 5HT1a antag 11.9 and HTR1E antagonist 7.3.
`CC1(c2ccccc2)NC(=O)N(CCN2C(=O)c3ccccc3C2=O)C1=O` (configuration not stated) gave HTR1E agonist -0.2, 5HT1a ag 1.1, HEK293 NFkB inh 8.9, Jurkat viability 0.4, 5HT1a antag -13.9 and HTR1E antagonist -2.0.
For O=C1NCCN1Cc1cccc(Cl)c1 the results were HTR1E agonist 0.2, 5HT1a ag 28.3*, HEK293 NFkB inh 7.5, Jurkat viability -8.4, 5HT1a antag 4.9 and HTR1E antagonist -3.3.
`COc1ccc(N2C(=O)CCC(C(=O)Nc3cccc(C)n3)C2c2ccc(OC)c(OC)c2)cc1` (configuration not stated) gave HTR1E agonist -1.9, 5HT1a ag 28.9*, HEK293 NFkB inh 8.6, 5HT1a antag -0.3 and HTR1E antagonist 11.9.
`CC(C)(C)OC(=O)N1CCC[C@H]1c1nnc(SCc2ccccc2F)o1` gave HTR1E agonist 0.1, 5HT1a ag -0.4, HEK293 NFkB inh 11.1, Jurkat viability 3.0, 5HT1a antag 2.9 and HTR1E antagonist -1.0.
Screening Cc1cccc(OCC(O)Cn2c(=N)n(CCN3CCCCC3)c3ccccc32)c1 (configuration not stated) returned HTR1E agonist 0.1, 5HT1a ag 7.4, HEK293 NFkB inh 8.2, Jurkat viability 6.5, 5HT1a antag 68.4* and HTR1E antagonist 5.8.
Screening CCOC(=O)c1ccc(N=c2sc(C(=O)OC)cc(=O)n2CCCN2CCOCC2)cc1 returned HTR1E agonist -2.5, 5HT1a ag 0.4, HEK293 NFkB inh 10.3, Jurkat viability 6.6, 5HT1a antag 31.6 and HTR1E antagonist 40.0*.
For CCSc1ccccc1C(=O)Nc1cc(C)on1 the results were HTR1E agonist 14.2*, 5HT1a ag -1.9, HEK293 NFkB inh 7.3, Jurkat viability -2.9, 5HT1a antag -1.3 and HTR1E antagonist -3.2.
O=S(=O)(CCOc1ccccc1)c1nc2ccccc2[nH]1 was read as HTR1E agonist -0.8, 5HT1a ag -0.3, HEK293 NFkB inh -2.2, Jurkat viability 5.5, 5HT1a antag 40.7 and HTR1E antagonist 7.9.
For Cc1nc2ccccn2c1-c1csc(NCc2ccco2)n1 the results were HTR1E agonist -1.1, 5HT1a ag -1.8, HEK293 NFkB inh 9.6, Jurkat viability 31.5*, 5HT1a antag 15.0 and HTR1E antagonist 12.0.
Cc1ccccc1-c1nc(CN2CCCC(C(=O)NCCCN3CCOCC3)C2)c(C)o1 (configuration not stated) was read as HTR1E agonist 0.6, 5HT1a ag -2.4, HEK293 NFkB inh -4.7, Jurkat viability -7.3, 5HT1a antag -3.9 and HTR1E antagonist 0.3.
For CS(=O)(=O)N(CCC(=O)O)Cc1ccccc1 the results were HTR1E agonist -1.4, 5HT1a ag -2.2, HEK293 NFkB inh -2.2, Jurkat viability -2.3, 5HT1a antag -1.0 and HTR1E antagonist 5.4.
Screening COc1ccc(/C=N\n2nnc3ccccc32)cc1 returned HTR1E agonist 0.5, 5HT1a ag -3.6, HEK293 NFkB inh -3.9, Jurkat viability 2.3, 5HT1a antag 4.0 and HTR1E antagonist -2.5.
For COc1ccc(S(=O)(=O)N(C)CC(=O)NC2CC2)cc1 the results were HTR1E agonist 0.2, 5HT1a ag -0.6, HEK293 NFkB inh 3.8, Jurkat viability -4.5, 5HT1a antag -9.2 and HTR1E antagonist 0.3.
Screening Cc1cccc(OCCn2c(NC(=O)c3ccco3)nc3ccccc32)c1 returned HTR1E agonist 0.2, 5HT1a ag -1.5, HEK293 NFkB inh 14.3, Jurkat viability -0.9, 5HT1a antag 54.7* and HTR1E antagonist -10.4.
For CCN(C)c1ccc(/C=N\n2nnnc2N)cc1 the results were HTR1E agonist -0.2, 5HT1a ag -1.0, HEK293 NFkB inh -10.6, Jurkat viability 82.2*, 5HT1a antag -3.9 and HTR1E antagonist -3.2.
Screening COc1cc(C2C(C#N)=C(N)Oc3c2oc(CO)cc3=O)cc(OC)c1OC (configuration not stated) returned HTR1E agonist 0.7, 5HT1a ag -0.8, HEK293 NFkB inh 13.4, Jurkat viability -2.0, 5HT1a antag 2.0 and HTR1E antagonist 5.3.
CCOC(=O)c1nn(-c2ccccc2)c(C#N)c1NC(=O)c1nn(CC)cc1Br was read as HTR1E agonist 0.0, 5HT1a ag 1.6, HEK293 NFkB inh 4.3, Jurkat viability 10.3, 5HT1a antag 17.1 and HTR1E antagonist 54.4*.
Screening CCOC(=O)N1CCN(C(=O)C2CCCN(Cc3nc(-c4ccc(Cl)cc4)oc3C)C2)CC1 (configuration not stated) returned HTR1E agonist 1.9, 5HT1a ag 2.1, HEK293 NFkB inh 31.6, Jurkat viability 48.9*, 5HT1a antag 6.2 and HTR1E antagonist 11.8.
`O=C(OCc1c(Cl)cccc1Cl)c1cccnc1` gave HTR1E agonist 0.9, 5HT1a ag -3.2, HEK293 NFkB inh 5.5, Jurkat viability -2.4, 5HT1a antag -7.4 and HTR1E antagonist -7.6.
For COc1cc(-c2c(C#N)c(N)nc(SCc3ccncc3)c2C#N)cc(OC)c1OC the results were HTR1E agonist 1.5, 5HT1a ag -0.2, HEK293 NFkB inh 26.3, Jurkat viability -2.5, 5HT1a antag 3.1 and HTR1E antagonist 2.1.
For CC1Cc2ccccc2N1C(=O)CSc1nc2c(c(=O)n(C)c(=O)n2C)n1Cc1ccccc1 (configuration not stated) the results were HTR1E agonist -1.2, 5HT1a ag 4.8, HEK293 NFkB inh 2.9, Jurkat viability -2.7, 5HT1a antag 13.4 and HTR1E antagonist 13.8.
CNc1cc(C)nc(-n2nc(C)cc2C)n1 was read as HTR1E agonist -0.8, 5HT1a ag -1.2, HEK293 NFkB inh 7.3, Jurkat viability 3.6, 5HT1a antag -4.7 and HTR1E antagonist -1.6.
For O=C(Oc1ccc2ccccc2c1)c1ccco1 the results were HTR1E agonist 0.8, 5HT1a ag -2.1, HEK293 NFkB inh 9.1, Jurkat viability -0.1, 5HT1a antag -11.2 and HTR1E antagonist -7.7.
`Cn1ccnc1C(O)c1cc(C(C)(C)C)c(O)c(C(C)(C)C)c1` (configuration not stated) gave HTR1E agonist 0.4, 5HT1a ag -1.3, HEK293 NFkB inh 12.2, Jurkat viability 0.0, 5HT1a antag 13.4 and HTR1E antagonist -12.8.
Screening C=CCc1ccccc1OCC(O)CN1CCN(c2ccccc2OC)CC1 (configuration not stated) returned HTR1E agonist 1.3, 5HT1a ag 1.9, HEK293 NFkB inh 9.8, 5HT1a antag 91.3* and HTR1E antagonist -1.2.
O=C(Nc1ccc(Oc2ccc(NC(=O)c3ccco3)c(NC(=O)c3ccco3)c2)cc1)c1ccco1 was read as HTR1E agonist -1.2, 5HT1a ag -1.6, HEK293 NFkB inh 7.8, Jurkat viability -6.0, 5HT1a antag 58.8* and HTR1E antagonist 18.1.
